Here are results for 13 compounds from ChEMBL document CHEMBL3102796.

For test [1], the target named is T1, Neuraminidase (Influenza A virus, UniProt B4URF0). Kind of test: Inhibition of Influenza A virus A/California/07/2009 (H1N1) neuraminidase using MUNANA as substrate preincubated for 30 mins measured after 2 hrs.
The target of test [2] is T1, Neuraminidase. Kind of test: Inhibition of Influenza A virus A/Hong Kong/8/1968 (H3N2) neuraminidase using MUNANA as substrate preincubated for 30 mins measured after 2 hrs.
Test [3] deals with Influenza A virus. Kind of test: Antiviral activity against Influenza A virus A/California/07/2009 (H1N1) infected in MDCK cells assessed as reduction in virus plaque formation after 5 days. The format is functional, organism-based. Conditions: 120 h. In short, it runs like this: (§1)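 MDCK cells were seeded at 1×10^6 per well and inoculated with virus at confluence. Serial ten-fold dilutions of inhibitor were added in an overlay of serum-free DMEM with 0.6% agarose and 1 µg/mL TPCK-treated trypsin. The overlay was removed after 5 days, and cells were fixed with 70% ethanol and stained with 0.2% crystal violet.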

The subject of test [4] is Influenza A virus. Kind of test: Antiviral activity against Influenza A virus A/Hong Kong/8/1968 (H3N2) infected in MDCK cells assessed as reduction in virus plaque formation after 5 days. Conditions: 120 h. The class given is functional, organism-based. The gist of the method: as §1
In test [5] the target is T1, Neuraminidase. Kind of test: Inhibition of Influenza A virus H3N2 neuraminidase using MUNANA as substrate preincubated for 30 mins measured after 2 hrs.
Test [6] concerns the target T1, Neuraminidase. Kind of test: Inhibition of Influenza A virus H5N1 neuraminidase using MUNANA as substrate preincubated for 30 mins measured after 2 hrs.

Where only a bound is given, the exact number is not on record here.

T1 sequence (B4URF0 whole entry): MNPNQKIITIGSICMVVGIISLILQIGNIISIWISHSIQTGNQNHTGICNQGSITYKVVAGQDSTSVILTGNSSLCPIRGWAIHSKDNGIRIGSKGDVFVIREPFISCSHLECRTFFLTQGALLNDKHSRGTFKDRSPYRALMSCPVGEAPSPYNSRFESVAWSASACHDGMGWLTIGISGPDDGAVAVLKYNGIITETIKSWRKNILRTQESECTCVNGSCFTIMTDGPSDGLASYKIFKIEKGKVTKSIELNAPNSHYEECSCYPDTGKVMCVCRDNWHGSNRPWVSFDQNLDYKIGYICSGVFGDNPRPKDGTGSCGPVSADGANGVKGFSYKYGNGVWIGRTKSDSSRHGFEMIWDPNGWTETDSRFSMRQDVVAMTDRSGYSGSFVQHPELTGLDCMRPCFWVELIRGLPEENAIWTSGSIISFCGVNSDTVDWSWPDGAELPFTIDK

Consider `CC(=O)N[C@H]1[C@H]([C@H](O)[C@H](O)CO)OC(SCCCCCCS)(C(=O)O)C[C@@H]1N` (stereo not given in full), for which the IC50 (usually the concentration needed to halve the response being measured) against Neuraminidase [1] was 56 µM; on Neuraminidase [2], 64 µM; in the test with Influenza A virus [3], over 100 µM; with Influenza A virus [4], 10 µM; against Neuraminidase [5] it was 178 µM; against Neuraminidase [6] it was 127 µM.
In the case of `CC(=O)N[C@H]1[C@H]([C@H](O)[C@H](O)CO)OC(SCCCCCCSC2(C(=O)O)C[C@H](N)[C@@H](NC(C)=O)[C@H]([C@H](O)[C@H](O)CO)O2)(C(=O)O)C[C@@H]1N` (stereo not given in full), the IC50 came out at 9.9 µM against Neuraminidase [1]; 11.6 µM against Neuraminidase [2]; 100 µM with Influenza A virus [3]; 1 µM with Influenza A virus [4]; 32 µM on Neuraminidase [5]; 20 µM against Neuraminidase [6].
With `CC(=O)N[C@H]1[C@H]([C@H](O)[C@H](O)CO)OC(SCCCCCCCCCCCCSC2(C(=O)O)C[C@H](N)[C@@H](NC(C)=O)[C@H]([C@H](O)[C@H](O)CO)O2)(C(=O)O)C[C@@H]1N` (stereo not given in full), the IC50 against Neuraminidase [1] is 11 µM; on Neuraminidase [2], 15 µM; in the test on Influenza A virus [3], 100 µM; in the test with Influenza A virus [4], 1 µM; against Neuraminidase [5] it was 40 µM; on Neuraminidase [6] it was 31 µM.
For `CC(=O)N[C@H]1[C@H]([C@H](O)[C@H](O)CO)OC(SCCOCCOCCOCCSC2(C(=O)O)C[C@H](N)[C@@H](NC(C)=O)[C@H]([C@H](O)[C@H](O)CO)O2)(C(=O)O)C[C@@H]1N` (stereo not given in full), the IC50 on Neuraminidase [1] turned out to be 9.8 µM; against Neuraminidase [2], 11 µM; in the test with Influenza A virus [3], 100 µM; in the test with Influenza A virus [4], 1 µM; at Neuraminidase [5], 39 µM; against Neuraminidase [6], 28 µM.
Consider `CC(=O)N[C@H]1[C@H]([C@H](O)[C@H](O)CO)OC(SCCOCCOCCOCCOCCSC2(C(=O)O)C[C@H](N)[C@@H](NC(C)=O)[C@H]([C@H](O)[C@H](O)CO)O2)(C(=O)O)C[C@@H]1N` (stereo not given in full), for which the IC50 on Neuraminidase [1] amounted to 36 µM; against Neuraminidase [2] it was 21 µM; with Influenza A virus [3], 100 µM; with Influenza A virus [4] it was 1 µM; at Neuraminidase [5] it was 178 µM; on Neuraminidase [6] it was 64 µM.
For the compound `CC(=O)N[C@H]1[C@H]([C@H](O)[C@H](O)CO)OC(SCCOCCOCCOCCOCCOCCSC2(C(=O)O)C[C@H](N)[C@@H](NC(C)=O)[C@H]([C@H](O)[C@H](O)CO)O2)(C(=O)O)C[C@@H]1N` (stereo not given in full), the IC50 came out at 45 µM against Neuraminidase [1]; 33 µM against Neuraminidase [2]; 100 µM in the test on Influenza A virus [3]; 1 µM with Influenza A virus [4]; 216 µM on Neuraminidase [5]; 85 µM against Neuraminidase [6].
On to `CC(=O)N[C@H]1[C@H]([C@H](O)[C@H](O)CO)OC(SCCCCCCS)(C(=O)O)C[C@@H]1NC(=N)N` (stereo not given in full), for which the IC50 stood at 0.8 µM against Neuraminidase [1]; 0.55 µM against Neuraminidase [2]; 10 µM with Influenza A virus [3]; 1 µM in the test on Influenza A virus [4]; 1 µM against Neuraminidase [5]; 0.1 µM against Neuraminidase [6].
For `CC(=O)N[C@H]1[C@H]([C@H](O)[C@H](O)CO)OC(SCCCCCCSC2(C(=O)O)C[C@H](NC(=N)N)[C@@H](NC(C)=O)[C@H]([C@H](O)[C@H](O)CO)O2)(C(=O)O)C[C@@H]1NC(=N)N` (stereo not given in full), the IC50 at Neuraminidase [1] was determined as 0.26 µM; on Neuraminidase [2], 0.25 µM; in the test with Influenza A virus [3], 1 µM; in the test on Influenza A virus [4], 0.01 µM; against Neuraminidase [5], 4.2 µM; on Neuraminidase [6], 0.2 µM.
With `CC(=O)N[C@H]1[C@H]([C@H](O)[C@H](O)CO)OC(SCCCCCCCCCCCCSC2(C(=O)O)C[C@H](NC(=N)N)[C@@H](NC(C)=O)[C@H]([C@H](O)[C@H](O)CO)O2)(C(=O)O)C[C@@H]1NC(=N)N` (stereo not given in full), the IC50 was found to be 0.8 µM against Neuraminidase [1]; 0.5 µM against Neuraminidase [2]; 1 µM in the test with Influenza A virus [3]; 0.1 µM in the test on Influenza A virus [4]; 12 µM on Neuraminidase [5]; 0.73 µM against Neuraminidase [6].
As for `CC(=O)N[C@H]1[C@H]([C@H](O)[C@H](O)CO)OC(SCCOCCOCCOCCSC2(C(=O)O)C[C@H](NC(=N)N)[C@@H](NC(C)=O)[C@H]([C@H](O)[C@H](O)CO)O2)(C(=O)O)C[C@@H]1NC(=N)N` (stereo not given in full), the IC50 amounted to 2.4 µM at Neuraminidase [1]; 1.78 µM against Neuraminidase [2]; 1 µM with Influenza A virus [3]; 0.1 µM in the test with Influenza A virus [4]; 10 µM at Neuraminidase [5]; 2.5 µM against Neuraminidase [6].
As for `CC(=O)N[C@H]1[C@H]([C@H](O)[C@H](O)CO)OC(SCCOCCOCCOCCOCCSC2(C(=O)O)C[C@H](NC(=N)N)[C@@H](NC(C)=O)[C@H]([C@H](O)[C@H](O)CO)O2)(C(=O)O)C[C@@H]1NC(=N)N` (stereo not given in full), the IC50 against Neuraminidase [1] worked out at 1.2 µM; against Neuraminidase [2], 1 µM; with Influenza A virus [3] it was 1 µM; in the test with Influenza A virus [4], 0.01 µM; against Neuraminidase [5], 10 µM; against Neuraminidase [6], 1.1 µM.
Turning to `CCOC(=O)C1=C[C@@H](OC(CC)CC)[C@H](NC(C)=O)[C@@H](N)C1` [OSELTAMIVIR], the IC50 with Influenza A virus [3] and in the test with Influenza A virus [4] was 0.001 µM each time.
`CC(=O)N[C@H]1[C@H]([C@H](O)[C@H](O)CO)OC(C(=O)O)=C[C@@H]1NC(=N)N` [ZANAMIVIR]: the IC50 in the test on Influenza A virus [3] was found to be 0.01 µM; in the test with Influenza A virus [4] it was 0.001 µM.
